ChEMBL document CHEMBL1145082 (J Med Chem, 2003)

Tests used:
Bos taurus = species: Bos taurus; experiment: Inhibition of bovine Protein kinase A at 10 uM; design: scale not given: the % may be the effect or the level left
Method in brief: (§1)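 Outsourced selectivity panel. Each kinase phosphorylated its own peptide or protein substrate in the presence of 10 µM compound and 10 µM ATP, within the linear time range. Activity given as mean percent of control incubations from duplicate determinations.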

[1] = target: Fibroblast growth factor receptor 3 (Homo sapiens) (UniProt P22607); experiment: Inhibition of Fibroblast growth factor receptor 3 at 10 uM; design: scale not given: the % may be the effect or the level left; method in brief: as §1
Sequence of Fibroblast growth factor receptor 3 (Homo sapiens) (P22607 23-806 limits assumed): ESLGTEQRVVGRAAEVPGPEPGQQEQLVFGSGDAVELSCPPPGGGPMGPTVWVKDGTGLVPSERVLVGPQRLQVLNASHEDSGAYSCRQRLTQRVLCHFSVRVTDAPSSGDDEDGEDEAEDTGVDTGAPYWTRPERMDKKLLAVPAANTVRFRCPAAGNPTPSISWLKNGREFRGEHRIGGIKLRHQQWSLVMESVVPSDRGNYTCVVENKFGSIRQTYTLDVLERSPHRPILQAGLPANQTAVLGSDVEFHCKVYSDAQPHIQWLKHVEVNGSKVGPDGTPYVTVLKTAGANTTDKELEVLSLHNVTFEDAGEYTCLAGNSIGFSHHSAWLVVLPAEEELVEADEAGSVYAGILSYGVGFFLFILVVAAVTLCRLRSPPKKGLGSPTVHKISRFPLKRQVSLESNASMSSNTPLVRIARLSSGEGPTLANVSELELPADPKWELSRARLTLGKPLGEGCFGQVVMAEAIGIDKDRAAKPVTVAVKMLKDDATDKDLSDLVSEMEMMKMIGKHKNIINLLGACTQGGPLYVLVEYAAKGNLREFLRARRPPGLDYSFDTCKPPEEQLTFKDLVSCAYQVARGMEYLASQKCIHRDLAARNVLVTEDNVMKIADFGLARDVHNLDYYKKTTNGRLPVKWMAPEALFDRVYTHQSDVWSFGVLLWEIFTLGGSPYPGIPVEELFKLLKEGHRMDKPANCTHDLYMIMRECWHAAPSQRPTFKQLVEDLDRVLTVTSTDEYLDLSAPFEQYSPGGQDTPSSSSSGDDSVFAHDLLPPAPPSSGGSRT

[2] = target: Tyrosine-protein kinase SYK (Homo sapiens) (UniProt P43405); experiment: Inhibition of Syk protein tyrosine kinase at 10 uM; design: scale not given: the % may be the effect or the level left; method in brief: as §1
[3] = target: Cyclin-dependent kinase 2/cyclin E (Homo sapiens) (UniProt P24864+P24941+O96020); experiment: Inhibition of Cyclin-dependent kinase 2-cyclin E at 10 uM; type: protein-complex assay; design: scale not given: the % may be the effect or the level left; method in brief: as §1
[4] = target: Protein kinase C beta type (Homo sapiens, UniProt P05771); experiment: Inhibition of Protein kinase C beta 2
Sequence of Protein kinase C beta type (P05771 whole entry): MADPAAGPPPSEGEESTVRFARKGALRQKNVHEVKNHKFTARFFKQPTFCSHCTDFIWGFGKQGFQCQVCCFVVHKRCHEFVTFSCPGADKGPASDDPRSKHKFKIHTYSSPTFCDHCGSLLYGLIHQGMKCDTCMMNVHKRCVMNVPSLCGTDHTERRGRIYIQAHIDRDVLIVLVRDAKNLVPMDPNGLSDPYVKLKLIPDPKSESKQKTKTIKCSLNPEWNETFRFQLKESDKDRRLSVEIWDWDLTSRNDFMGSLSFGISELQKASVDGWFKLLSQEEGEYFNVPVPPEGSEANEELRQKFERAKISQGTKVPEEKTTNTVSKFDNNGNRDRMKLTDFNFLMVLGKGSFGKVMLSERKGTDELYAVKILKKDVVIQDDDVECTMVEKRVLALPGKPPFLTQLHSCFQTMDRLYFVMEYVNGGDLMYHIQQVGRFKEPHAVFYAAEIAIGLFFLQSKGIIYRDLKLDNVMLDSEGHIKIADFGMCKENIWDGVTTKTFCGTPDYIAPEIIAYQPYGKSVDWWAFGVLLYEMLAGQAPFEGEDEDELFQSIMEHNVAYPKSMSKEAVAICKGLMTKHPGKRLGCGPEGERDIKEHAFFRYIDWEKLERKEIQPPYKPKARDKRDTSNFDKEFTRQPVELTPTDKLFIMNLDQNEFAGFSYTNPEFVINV
Method in brief: (§2)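 Recombinant human PKCα, PKCγ or PKCβII (5–10 mU) phosphorylating histone H1 (0.1 mg/mL) with 33P-ATP, total ATP 10 µM. Buffer 50 mM Hepes pH 7.4 with Triton X-100, CaCl2, Mg acetate, phosphatidylserine and diacylglycerol. Run 40 min at room temperature, stopped with phosphoric acid, then P30 filter counting.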

[5] = target: Mitogen-activated protein kinase 8 (Homo sapiens) (UniProt P45983); experiment: Inhibition of human JNK1-alpha-1 at 10 uM; design: scale not given: the % may be the effect or the level left; method in brief: as §1
Sequence of Mitogen-activated protein kinase 8 (Homo sapiens) (P45983 whole entry): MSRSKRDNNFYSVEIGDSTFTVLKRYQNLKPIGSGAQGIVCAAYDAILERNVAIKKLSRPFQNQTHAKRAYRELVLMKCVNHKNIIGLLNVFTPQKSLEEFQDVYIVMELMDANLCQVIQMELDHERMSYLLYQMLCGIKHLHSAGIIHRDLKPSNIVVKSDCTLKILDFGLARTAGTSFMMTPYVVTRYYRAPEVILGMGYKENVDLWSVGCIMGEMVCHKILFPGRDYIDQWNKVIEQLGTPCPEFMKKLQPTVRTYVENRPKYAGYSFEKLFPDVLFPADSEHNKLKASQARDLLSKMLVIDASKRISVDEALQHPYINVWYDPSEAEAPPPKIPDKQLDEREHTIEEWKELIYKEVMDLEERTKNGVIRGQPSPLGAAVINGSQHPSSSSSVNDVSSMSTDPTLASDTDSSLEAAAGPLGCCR

[6] = target: Ribosomal protein S6 kinase (P70S6K) (Homo sapiens) (UniProt Q9UBS0+P23443); experiment: Inhibition of human Ribosomal protein S6 kinase (p70S6K) at 10 uM; type: protein-complex assay; design: scale not given: the % may be the effect or the level left
Method in brief: (§3)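 Upstate kinase selectivity panel: each kinase phosphorylated its peptide or protein substrate with 10 µM compound present and 10 µM ATP. Reactions were linear with time. Activity is reported as the mean percentage of control incubations, from duplicate determinations.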

[7] = target: Platelet-derived growth factor receptor beta (Homo sapiens) (UniProt P09619); experiment: Inhibition of Platelet-derived growth factor receptor beta at 10 uM; design: scale not given: the % may be the effect or the level left; method in brief: as §1
Sequence of Platelet-derived growth factor receptor beta (Homo sapiens) (P09619 whole entry): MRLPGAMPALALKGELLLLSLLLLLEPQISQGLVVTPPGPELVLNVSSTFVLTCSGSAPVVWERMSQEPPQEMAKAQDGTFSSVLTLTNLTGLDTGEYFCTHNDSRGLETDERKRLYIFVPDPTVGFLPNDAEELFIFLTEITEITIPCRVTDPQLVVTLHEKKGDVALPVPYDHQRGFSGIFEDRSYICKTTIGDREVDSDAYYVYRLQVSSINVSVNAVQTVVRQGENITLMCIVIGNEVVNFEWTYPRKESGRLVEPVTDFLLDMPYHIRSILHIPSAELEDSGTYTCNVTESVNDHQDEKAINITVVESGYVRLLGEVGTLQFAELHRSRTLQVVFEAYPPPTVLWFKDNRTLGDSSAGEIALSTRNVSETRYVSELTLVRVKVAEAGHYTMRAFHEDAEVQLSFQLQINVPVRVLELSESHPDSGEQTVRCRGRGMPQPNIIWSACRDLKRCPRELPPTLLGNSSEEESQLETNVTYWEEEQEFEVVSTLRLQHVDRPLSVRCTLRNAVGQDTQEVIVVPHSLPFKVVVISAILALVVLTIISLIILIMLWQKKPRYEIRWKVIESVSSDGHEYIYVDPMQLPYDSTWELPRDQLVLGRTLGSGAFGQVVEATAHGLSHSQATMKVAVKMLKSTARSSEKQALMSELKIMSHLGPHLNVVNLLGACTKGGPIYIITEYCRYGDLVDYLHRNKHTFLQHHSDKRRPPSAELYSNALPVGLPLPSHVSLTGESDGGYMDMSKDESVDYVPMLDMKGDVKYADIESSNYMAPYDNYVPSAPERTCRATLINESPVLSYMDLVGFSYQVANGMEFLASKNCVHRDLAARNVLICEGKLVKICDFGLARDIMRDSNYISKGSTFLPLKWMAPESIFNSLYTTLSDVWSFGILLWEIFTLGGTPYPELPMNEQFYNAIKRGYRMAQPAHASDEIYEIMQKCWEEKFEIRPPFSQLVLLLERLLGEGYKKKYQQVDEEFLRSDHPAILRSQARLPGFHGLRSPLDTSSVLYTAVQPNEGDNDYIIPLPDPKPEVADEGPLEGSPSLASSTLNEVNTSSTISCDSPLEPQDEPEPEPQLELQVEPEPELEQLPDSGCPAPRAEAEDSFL

[8] = target: Mitogen-activated protein kinase 1 (Mus musculus) (UniProt P63085); experiment: Inhibition of mouse Mitogen-activated protein kinase 2 at 10 uM; design: scale not given: the % may be the effect or the level left; method in brief: as §3
Sequence of Mitogen-activated protein kinase 1 (Mus musculus) (P63085 whole entry): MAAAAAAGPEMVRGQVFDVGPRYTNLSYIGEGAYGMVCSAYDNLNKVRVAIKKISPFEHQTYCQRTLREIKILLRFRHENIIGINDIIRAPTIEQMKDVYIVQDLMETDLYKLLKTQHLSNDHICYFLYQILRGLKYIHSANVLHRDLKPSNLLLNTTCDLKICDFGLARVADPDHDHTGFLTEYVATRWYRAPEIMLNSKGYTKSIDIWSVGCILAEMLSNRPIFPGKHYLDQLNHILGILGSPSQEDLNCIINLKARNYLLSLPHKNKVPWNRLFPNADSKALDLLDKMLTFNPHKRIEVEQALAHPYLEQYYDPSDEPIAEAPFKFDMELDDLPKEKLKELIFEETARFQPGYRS

[9] = target: RAC-alpha serine/threonine-protein kinase (Homo sapiens) (UniProt P31749); experiment: Inhibition of human Protein kinase B alpha at 10 uM; design: scale not given: the % may be the effect or the level left; method in brief: as §1
Sequence of RAC-alpha serine/threonine-protein kinase (Homo sapiens) (P31749 whole entry): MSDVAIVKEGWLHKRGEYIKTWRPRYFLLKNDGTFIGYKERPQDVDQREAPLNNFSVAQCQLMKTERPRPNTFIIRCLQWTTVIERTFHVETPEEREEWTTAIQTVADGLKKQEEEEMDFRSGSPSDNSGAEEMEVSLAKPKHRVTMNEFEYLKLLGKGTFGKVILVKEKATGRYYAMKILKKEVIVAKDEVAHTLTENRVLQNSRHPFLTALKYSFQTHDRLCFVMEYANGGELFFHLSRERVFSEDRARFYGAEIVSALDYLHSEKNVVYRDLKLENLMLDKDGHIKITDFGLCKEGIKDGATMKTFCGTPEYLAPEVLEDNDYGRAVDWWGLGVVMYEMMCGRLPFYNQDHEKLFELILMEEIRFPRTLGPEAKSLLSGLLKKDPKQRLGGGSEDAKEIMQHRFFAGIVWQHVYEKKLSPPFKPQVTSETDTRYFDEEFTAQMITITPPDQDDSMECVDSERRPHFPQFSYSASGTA

[10] = target: Ribosomal protein S6 kinase alpha-3 (Homo sapiens) (UniProt P51812); experiment: (§4) Inhibition of Ribosomal S6 kinase 3 at 10 uM; method in brief: as §1
[11] = target: Mitogen-activated protein kinase 11 (Homo sapiens) (UniProt Q15759); experiment: Inhibition of human Stress activated protein kinase 2b at 10 uM; design: scale not given: the % may be the effect or the level left; method in brief: as §3
[12] = target: Protein kinase C alpha type (Homo sapiens, UniProt P17252); experiment: Inhibition of human Protein kinase C alpha at 10 uM; design: scale not given: the % may be the effect or the level left; method in brief: as §1
[13] = target: Tyrosine-protein kinase Fyn (Homo sapiens) (UniProt P06241); experiment: Inhibition of human Fyn tyrosine kinase at 10 uM; design: scale not given: the % may be the effect or the level left; method in brief: as §1
Sequence of Tyrosine-protein kinase Fyn (Homo sapiens) (P06241 2-537 limits assumed): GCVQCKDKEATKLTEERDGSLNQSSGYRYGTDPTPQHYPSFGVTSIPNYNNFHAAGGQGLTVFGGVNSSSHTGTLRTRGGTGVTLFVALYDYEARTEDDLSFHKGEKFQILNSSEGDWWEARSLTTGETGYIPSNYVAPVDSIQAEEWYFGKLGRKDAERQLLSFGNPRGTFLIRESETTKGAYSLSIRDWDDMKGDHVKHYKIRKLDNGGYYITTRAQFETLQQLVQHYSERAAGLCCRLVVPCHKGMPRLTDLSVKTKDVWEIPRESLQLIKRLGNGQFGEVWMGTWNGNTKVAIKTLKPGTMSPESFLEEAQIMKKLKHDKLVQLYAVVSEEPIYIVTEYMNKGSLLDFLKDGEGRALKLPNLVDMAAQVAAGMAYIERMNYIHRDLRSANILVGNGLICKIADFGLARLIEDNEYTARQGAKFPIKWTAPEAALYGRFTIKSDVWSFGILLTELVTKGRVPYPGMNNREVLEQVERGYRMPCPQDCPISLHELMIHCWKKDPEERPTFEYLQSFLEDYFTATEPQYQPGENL

[14] = target: Insulin receptor (Homo sapiens) (UniProt P06213); experiment: Inhibition of Insulin receptor at 10 uM; design: scale not given: the % may be the effect or the level left; method in brief: as §1
[15] = target: AMP-activated protein kinase, AMPK (Homo sapiens) (UniProt P54646+O43741+P54619+Q9UGJ0+Q9Y478+Q13131+Q9UGI9); experiment: Inhibition of rat liver AMP-activated Protein Kinase at 10 uM; design: scale not given: the % may be the effect or the level left; conditions: target entry is the homologue from another species; method in brief: as §3
[16] = target: Protein kinase C gamma type (Homo sapiens, UniProt P05129); experiment: Inhibition of Protein kinase C gamma (PKC-gamma)
Method in brief: as §2, with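 “counting. IC50 from 6–10 concentrations; ≥3 experiments in duplicate; ± SEM.” for “counting.”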

[17] = target: Serine/threonine-protein kinase N2 (Homo sapiens) (UniProt Q16513); experiment: Inhibition of human protein kinase C-related protein kinase 2 (PRK2) at 10 uM; design: scale not given: the % may be the effect or the level left; method in brief: as §3
[18] = target: Mitogen-activated protein kinase 1 (Homo sapiens) (UniProt P28482); experiment: Inhibition of human Mitogen-activated protein kinase 1 at 10 uM; design: scale not given: the % may be the effect or the level left; method in brief: as §1
[19] = target: Serine/threonine-protein kinase N2 (Homo sapiens) (UniProt Q16513); experiment: Inhibition of human Protein kinase C related kinase 2 (PRK2) at 10 uM; design: scale not given: the % may be the effect or the level left; method in brief: as §1
[20] = target: Mitogen-activated protein kinase 8 (Homo sapiens) (UniProt P45983); experiment: Inhibition of human c-Jun N-terminal kinase 1-alpha 1 at 10 uM; design: scale not given: the % may be the effect or the level left; method in brief: as §3
[21] = target: Ribosomal protein S6 kinase alpha-3 (Homo sapiens) (UniProt P51812); experiment: as §4; design: scale not given: the % may be the effect or the level left; method in brief: as §1

Row | Activity (Bos taurus) [%] | Activity [1] [%] | Activity [2] [%] | Activity [3] [%] | IC50 [4] [µM] | Activity [6] [%] | Activity [7] [%] | Activity [8] [%] | Activity [9] [%] | Activity [11] [%] | Activity [12] [%] | Activity [13] [%] | Activity [15] [%] | IC50 [16] [µM] | SMILES | further results
1 | 94 | 61 | 72 | 100 | > 10 | 93 | 86 | 88 | 102 | 104 | 94 | 95 | 99 | > 10 | O=C1NC(=O)C2=C1c1cn(c3ncccc13)CCOCCOCCOCCOCCn1cc2c2cccnc21 | Activity [5]: 98%; Of control [10]: 63%; Activity [14]: 92%; Activity [17]: 104%
2 | 88 | 58 | 67 | 67 | 1.16 | 92 | 84 | 85 | 97 | 105 | 51 | 92 | 88 | > 10 | O=C1NC(=O)C2=C1c1cn(c3ncccc13)CCOCCOCCOCCn1cc2c2cccnc21 | Activity [18]: 106%; Activity [19]: 92%; Activity [20]: 78%; Activity [21]: 21%
